Measured values from ChEMBL document CHEMBL4028906, “Allosteric Inhibitors of SHP2 with Therapeutic Potential for Cancer Treatment” (J Med Chem, 2017).
Active and inactive are the calls of the source. The rule behind the calls is not given here.

Key:
[1] = test system: MV4-11; assay: Antitumor activity against human MV4-11 cells xenografted in BALB/c mouse assessed as tumor growth inhibition at 30 mg/kg administered qd via oral gavage measured twice weekly relative to control; type: functional; conditions: MV4-11, po, read-out: TGI
Procedure, shortened: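 Female BALB/c nude mice given subcutaneous MV4;11 cells (5×10^6, in 50% phenol red-free matrigel in PBS). Once tumours reached about 230 mm³, mice were randomised to vehicle or oral gavage once daily (10 ml/kg). Tumour volume was measured by caliper in two dimensions twice a week, along with body weight. Data given as mean±sem, with significance assessed on day 14.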

[2] = target: T1, Tyrosine-protein phosphatase non-receptor type 11 (Homo sapiens) (UniProt Q06124); assay: Allosteric inhibition of SHP2 PTP domain (unknown origin) expressed in Escherichia coli BL21(DE3) using DIFMUP as substrate preincubated for 20 mins followed by substrate addition measured after 20 mins by phosphatase assay
T1 sequence (whole entry): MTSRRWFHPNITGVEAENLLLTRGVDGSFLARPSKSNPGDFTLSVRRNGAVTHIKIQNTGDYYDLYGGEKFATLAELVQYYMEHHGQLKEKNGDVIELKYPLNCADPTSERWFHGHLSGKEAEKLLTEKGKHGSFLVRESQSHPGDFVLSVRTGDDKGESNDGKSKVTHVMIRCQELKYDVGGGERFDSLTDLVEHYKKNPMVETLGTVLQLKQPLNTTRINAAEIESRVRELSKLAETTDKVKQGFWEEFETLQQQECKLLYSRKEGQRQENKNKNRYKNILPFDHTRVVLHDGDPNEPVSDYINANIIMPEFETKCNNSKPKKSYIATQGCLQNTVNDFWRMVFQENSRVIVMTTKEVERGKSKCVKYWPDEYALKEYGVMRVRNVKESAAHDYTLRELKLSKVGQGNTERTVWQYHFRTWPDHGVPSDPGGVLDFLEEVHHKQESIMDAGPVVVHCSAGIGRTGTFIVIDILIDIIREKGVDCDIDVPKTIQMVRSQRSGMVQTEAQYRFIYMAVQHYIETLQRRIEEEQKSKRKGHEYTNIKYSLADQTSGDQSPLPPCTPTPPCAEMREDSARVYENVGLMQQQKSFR
Procedure, shortened: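 His-tagged SHP2 constructs expressed in E. coli BL21(DE3) (0.5 mM IPTG, 5 h, 30 °C) and Ni-column purified. 1.5 nM enzyme preincubated 20 min at room temperature with compound in 0.1 M sodium acetate pH 5.0. DIFMUP then added, 20 min further, fluorescence at 358/455 nm. Eight 3-fold dilutions, duplicate wells, IC50 from at least three independent experiments.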

[3] = target: Dual specificity protein phosphatase 6 (Homo sapiens, UniProt Q16828); assay: Inhibition of MKP3 (unknown origin) expressed in Escherichia coli BL21(DE3) using DIFMUP as substrate preincubated for 20 mins followed by substrate addition measured after 20 mins by phosphatase assay
Procedure, shortened: (§1)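 Phosphatases purified from E. coli and run as for SHP2 E76A: 20 min room-temperature preincubation with compound in 0.1 M sodium acetate pH 5.0, then DIFMUP at each enzyme's Km, 20 min, fluorescence 358/455 nm. Eight 3-fold dilutions in duplicate; IC50 from at least three independent experiments.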

[4] = test system: Mus musculus; assay: Toxicity in BALB/c mouse xenografted with human MV4-11 cells assessed as effect on body weight at 10 to 30 mg/kg administered qd via oral gavage measured twice weekly; type: organism-based; conditions: in vivo
Procedure, shortened: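 Female BALB/c nude mice implanted subcutaneously with 5×10^6 MV4;11 cells in 50% matrigel/PBS. At about 230 mm³, mice randomized to vehicle, 10 or 30 mg/kg (10 ml/kg) once daily by oral gavage. Body weight and caliper tumor dimensions measured twice weekly; mean±sem.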

[5] = target: T1, Tyrosine-protein phosphatase non-receptor type 11 (Homo sapiens); assay: Allosteric inhibition of SHP2 in human NCI-H661 cells assessed as downregulation of ERK1/2 activation at 10 uM by Western blot analysis; type: cell-based; conditions: TDE = time-dependent effect
[6] = target: T1, Tyrosine-protein phosphatase non-receptor type 11 (Homo sapiens); assay: Allosteric inhibition of SHP2 in human SF268 cells stably expressing Yap-Luc reporter assessed as reduction in YAP transcriptional activity after 12 hrs by Yap-luciferase reporter gene assay; type: cell-based
[7] = test system: BT-474; assay: Antiproliferative activity against human BT474 cells at 3 to 6 uM after 2 days by CellTiter-Glo assay; type: functional, cell-based
Procedure, shortened: (§2)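 3000 cells/well in 96-well plates, grown overnight, then inhibitor at indicated concentrations for 2 days (48 h). Viability by CellTiter-Glo; mean±s.d., n=3.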

[8] = test system: Ramos; assay: Antiproliferative activity against human Ramos cells at 3 to 6 uM after 2 days by CellTiter-Glo assay; type: functional, cell-based; procedure, shortened: as §2
[9] = test system: MV4-11; assay: Antiproliferative activity against human MV4-11 cells at 3 to 6 uM after 2 days by CellTiter-Glo assay; type: functional, cell-based; procedure, shortened: as §2
[10] = test system: KMS-11; assay: Antiproliferative activity against human KMS11 cells at 3 to 6 uM after 2 days by CellTiter-Glo assay; type: functional, cell-based; procedure, shortened: as §2
[11] = test system: THP-1; assay: Antiproliferative activity against human THP1 cells at 3 to 6 uM after 2 days by CellTiter-Glo assay; type: functional, cell-based; procedure, shortened: as §2
[12] = species on record: Homo sapiens; assay: Selectivity ratio of IC50 for SHP1 (unknown origin) expressed in Escherichia coli BL21(DE3) to IC50 for SHP2 E76A mutant (unknown origin) expressed in Escherichia coli BL21(DE3)
Procedure, shortened: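 Ratio of IC50 values from one DIFMUP fluorescence assay (Ex/Em 358/455), room temperature, 0.1 M sodium acetate pH 5.0. His-tagged SHP2 E76A (1.5 nM) or counter-phosphatase purified from E. coli, preincubated 20 min with compound (eight 3-fold dilutions), then DIFMUP added for 20 min. DIFMUP was at Km for each counter-phosphatase. Duplicates; IC50 from at least three independent experiments.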

[13] = target: T1, Tyrosine-protein phosphatase non-receptor type 11 (Homo sapiens); assay: Allosteric inhibition of SHP2 in human SF268 cells assessed as upregulation of YAP phosphorylation up to 20 uM after 2 hrs by Western blot analysis; type: cell-based
Procedure, shortened: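 SF268 cells given DMSO or inhibitor for 2 h. YAP immunoprecipitated and immunoblotted with pY-100 phosphotyrosine antibody, which detects the single YXXP tyrosine Y357.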

[14] = Oral bioavailability in nu/nu mouse at 10 mg/kg measured up to 24 hrs postdose by LC/MS/MS analysis; type: ADME, organism-based; conditions: in vivo
Procedure, shortened: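 Female nu/nu nude mice dosed IV via tail vein at 5 mg/kg or orally at 10 mg/kg. Blood sampled at 0.083, 0.25, 0.5, 1, 2, 4, 8 and 24 h post-dose (orbital sinus, terminal cardiac puncture; EDTA-2K). Plasma separated at 4 °C, precipitated with acetonitrile containing internal standard, quantified by LC/MS/MS.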

[15] = test system: KG-1a; assay: Antiproliferative activity against human KG1a cells at 3 to 6 uM after 2 days by CellTiter-Glo assay; type: functional, cell-based; procedure, shortened: as §2
[16] = test system: KOPN-8; assay: Antiproliferative activity against human KOPN8 cells at 3 to 6 uM after 2 days by CellTiter-Glo assay; type: functional, cell-based; procedure, shortened: as §2
[17] = target: Dual specificity protein phosphatase 3 (Homo sapiens, UniProt P51452); assay: Inhibition of VHR (unknown origin) expressed in Escherichia coli BL21(DE3) using DIFMUP as substrate preincubated for 20 mins followed by substrate addition measured after 20 mins by phosphatase assay; procedure, shortened: as §1
Sequence of Dual specificity protein phosphatase 3 (P51452 whole entry): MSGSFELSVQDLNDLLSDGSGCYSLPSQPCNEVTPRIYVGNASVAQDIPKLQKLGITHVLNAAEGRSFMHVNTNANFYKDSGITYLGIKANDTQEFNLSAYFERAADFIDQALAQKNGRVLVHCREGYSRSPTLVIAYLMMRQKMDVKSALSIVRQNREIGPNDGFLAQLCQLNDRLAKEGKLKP

Sequence of Dual specificity protein phosphatase 6 (Q16828 whole entry): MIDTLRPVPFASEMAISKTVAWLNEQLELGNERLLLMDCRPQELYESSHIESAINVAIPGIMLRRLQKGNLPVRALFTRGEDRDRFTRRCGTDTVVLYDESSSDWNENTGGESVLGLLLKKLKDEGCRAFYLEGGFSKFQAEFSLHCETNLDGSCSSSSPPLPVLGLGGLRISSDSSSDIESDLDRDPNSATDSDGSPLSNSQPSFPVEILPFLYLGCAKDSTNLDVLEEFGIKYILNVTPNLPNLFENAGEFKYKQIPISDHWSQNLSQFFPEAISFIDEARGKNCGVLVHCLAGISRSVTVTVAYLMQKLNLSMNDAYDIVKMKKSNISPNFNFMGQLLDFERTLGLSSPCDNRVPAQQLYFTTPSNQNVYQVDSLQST

In the case of `CC1(N)CCN(c2nc(-c3ccc4cc(Br)ccc4c3)cs2)CC1`, the inhibition in vivo at 30 mg/kg [1] is reported as 56%, the inhibition [2] is reported as “inactive” and the IC50 [3] is reported as over 100 µM. The Activity [4] was “Non-Toxic”, the inhibition [5] was “Tde” and the inhibition [6] was “Dose-dependent effect”. The Activity [7] was “Active”, the Activity [8] was “Active” and the Activity [9] was “Active”. For the same molecule, the Activity [10] was “Active”, the Activity [11] was “Active” and the Ratio IC50 [12] was 48. The inhibition [13] was “Active”, the bioavailability [14] was 67% and the Activity [15] was “Active”. The Activity [16] was “Active” and the IC50 [17] was over 100 µM.
